Measured values: ChEMBL document CHEMBL2146397, “The Substrate-Activity-Screening methodology applied to receptor tyrosine kinases: a proof-of-concept study” (Eur J Med Chem, 2012)
Square brackets hold non-standard residues; d marks the D form. Peptide text beside a SMILES is read from it. * marks the point of attachment. Trp(6-Cl) = N[C@@H](Cc1c[nH]c2cc(Cl)ccc12)C(=O)O; Phe(4-Cl) = N[C@@H](Cc1ccc(Cl)cc1)C(=O)O; X2 = O=C(O)[C@H]1CCCC[C@@H]1C(=O)*; 3Pal = N[C@@H](Cc1cccnc1)C(=O)O

These molecules were tested against Insulin-like growth factor 1 receptor (Homo sapiens, UniProt P08069) (assay: Activity at pre-activated human GST-His6-tagged IGF-1R expressed in Sf9 cells assessed as initial phosphorylation rate at 10 uM measured every 2 mins for 60 mins by Michaelis-Menten constant based ADP Quest assay).
Insulin-like growth factor 1 receptor, sequence (P08069 31-736 limits assumed): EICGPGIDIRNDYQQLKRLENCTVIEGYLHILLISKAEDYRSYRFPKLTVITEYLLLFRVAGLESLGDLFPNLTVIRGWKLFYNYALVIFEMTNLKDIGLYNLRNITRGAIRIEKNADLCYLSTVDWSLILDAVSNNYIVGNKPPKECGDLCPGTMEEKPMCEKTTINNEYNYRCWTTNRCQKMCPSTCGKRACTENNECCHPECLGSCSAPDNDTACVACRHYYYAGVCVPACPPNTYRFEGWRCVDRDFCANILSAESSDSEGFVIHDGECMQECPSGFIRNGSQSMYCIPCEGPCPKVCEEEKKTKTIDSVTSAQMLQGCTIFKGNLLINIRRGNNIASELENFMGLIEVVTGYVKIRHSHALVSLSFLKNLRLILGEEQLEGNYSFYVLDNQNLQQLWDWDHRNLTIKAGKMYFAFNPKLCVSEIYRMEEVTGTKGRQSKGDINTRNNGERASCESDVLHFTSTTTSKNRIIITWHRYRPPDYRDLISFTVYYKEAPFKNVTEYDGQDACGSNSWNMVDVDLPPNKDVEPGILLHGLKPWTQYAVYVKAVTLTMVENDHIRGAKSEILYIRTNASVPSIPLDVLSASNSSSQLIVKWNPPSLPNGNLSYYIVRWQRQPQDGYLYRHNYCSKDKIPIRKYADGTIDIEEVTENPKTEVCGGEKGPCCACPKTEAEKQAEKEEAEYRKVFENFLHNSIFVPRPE
Insulin-like growth factor 1 receptor, sequence (P08069 741-1367 limits assumed): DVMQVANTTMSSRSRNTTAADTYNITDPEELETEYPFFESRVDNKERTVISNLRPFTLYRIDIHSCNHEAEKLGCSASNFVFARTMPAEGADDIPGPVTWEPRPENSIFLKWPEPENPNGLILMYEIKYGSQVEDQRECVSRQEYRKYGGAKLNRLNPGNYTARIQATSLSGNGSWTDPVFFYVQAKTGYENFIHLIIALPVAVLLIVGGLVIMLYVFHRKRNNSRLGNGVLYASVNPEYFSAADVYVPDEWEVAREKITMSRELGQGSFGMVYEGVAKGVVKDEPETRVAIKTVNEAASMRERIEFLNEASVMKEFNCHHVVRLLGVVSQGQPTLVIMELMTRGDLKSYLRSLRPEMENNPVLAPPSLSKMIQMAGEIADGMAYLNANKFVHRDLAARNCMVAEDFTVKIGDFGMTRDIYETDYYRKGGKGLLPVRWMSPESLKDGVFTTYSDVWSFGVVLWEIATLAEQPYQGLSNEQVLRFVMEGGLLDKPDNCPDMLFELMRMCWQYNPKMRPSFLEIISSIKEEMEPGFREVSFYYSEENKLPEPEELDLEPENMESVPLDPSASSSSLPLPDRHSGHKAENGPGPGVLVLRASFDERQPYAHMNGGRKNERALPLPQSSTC
Summary of the method: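 Reaction buffer was the same plus 0.1 mg/mL BSA, with kinase, peptide substrate and detection reagents. Started with ATP; fluorescence read every 2 min for 60 min; 3 independent experiments.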

Compound | Activity [nM/s]
CNC(=O)[C@H](Cc1c[nH]c2cc(Cl)ccc12)NC(=O)[C@H](CCC(=O)O)NC(=O)[C@H](Cc1ccccc1)NC(=O)[C@H](Cc1ccc(O)cc1)NC(=O)[C@H](CC(=O)O)NC(C)=O (HELM PEPTIDE1{[ac].D.Y.F.E.[O=C([C@H](Cc1c[nH]c2cc(Cl)ccc12)N[*:1])[*:2]].[CN[*:1]]}$$$$V2.0) | 6.7
CNC(=O)[C@H](Cc1ccccc1)NC(=O)[C@H](CCC(=O)O)NC(=O)[C@H](Cc1ccccc1)NC(=O)[C@H](Cc1ccc(O)cc1)NC(=O)[C@@H]1CCCC[C@@H]1C(=O)O (HELM PEPTIDE1{[O=C(O)[C@H]1CCCC[C@H]1C(=O)[*:2]].Y.F.E.F.[CN[*:1]]}$$$$V2.0) | 1.1
CNC(=O)[C@H](Cc1c[nH]c2ccccc12)NC(=O)[C@H](CCC(=O)O)NC(=O)[C@H](Cc1ccccc1)NC(=O)[C@H](Cc1ccc(O)cc1)NC(=O)CCC(=O)O (HELM PEPTIDE1{[O=C(O)CCC(=O)[*:2]].Y.F.E.W.[CN[*:1]]}$$$$V2.0) | 1.45
CNC(=O)[C@H](Cc1ccc(Cl)cc1)NC(=O)CNC(=O)[C@H](Cc1ccccc1)NC(=O)[C@H](Cc1ccc(O)cc1)NC(=O)[C@H](CC(=O)O)NC(C)=O (HELM PEPTIDE1{[ac].D.Y.F.G.[O=C([C@H](Cc1ccc(Cl)cc1)N[*:1])[*:2]].[CN[*:1]]}$$$$V2.0) | 0.47
CNC(=O)[C@H](Cc1c[nH]c2ccccc12)NC(=O)[C@H](CCC(=O)O)NC(=O)[C@H](Cc1ccccc1)NC(=O)[C@H](Cc1ccc(O)cc1)NC(=O)[C@@H]1CCC[C@H]1C(=O)O (HELM PEPTIDE1{[O=C(O)[C@@H]1CCC[C@H]1C(=O)[*:2]].Y.F.E.W.[CN[*:1]]}$$$$V2.0) | 5.4
CNC(=O)[C@H](Cc1ccccc1)NC(=O)[C@H](CCC(=O)O)NC(=O)[C@H](Cc1ccccc1)NC(=O)[C@H](Cc1ccc(O)cc1)NC(=O)[C@H](CC(=O)O)NC(C)=O (HELM PEPTIDE1{[ac].D.Y.F.E.F.[CN[*:1]]}$$$$V2.0) | 1.7
CNC(=O)[C@H](Cc1c[nH]c2ccccc12)NC(=O)[C@H](CCC(=O)O)NC(=O)[C@H](Cc1ccccc1)NC(=O)[C@H](Cc1ccc(O)cc1)NC(=O)[C@H](CC(N)=O)NC(C)=O (HELM PEPTIDE1{[ac].N.Y.F.E.W.[CN[*:1]]}$$$$V2.0) | 2.8
CNC(=O)[C@@H](Cc1c[nH]c2ccccc12)NC(=O)[C@H](CCC(=O)O)NC(=O)[C@H](Cc1ccccc1)NC(=O)[C@H](Cc1ccc(O)cc1)NC(=O)[C@H](CC(=O)O)NC(C)=O | 0.28
CNC(=O)[C@H](Cc1c[nH]c2cc(Cl)ccc12)NC(=O)[C@H](CCC(=O)O)NC(=O)[C@H](Cc1ccccc1)NC(=O)[C@H](Cc1ccc(O)cc1)NC(=O)[C@H](CCC(=O)O)NC(C)=O (HELM PEPTIDE1{[ac].E.Y.F.E.[O=C([C@H](Cc1c[nH]c2cc(Cl)ccc12)N[*:1])[*:2]].[CN[*:1]]}$$$$V2.0) | 3.3
CNC(=O)[C@H](Cc1ccc(Cl)cc1)NC(=O)[C@H](CCC(=O)O)NC(=O)[C@H](Cc1ccccc1)NC(=O)[C@H](Cc1ccc(O)cc1)NC(=O)[C@H](CC(=O)O)NC(C)=O (HELM PEPTIDE1{[ac].D.Y.F.E.[O=C([C@H](Cc1ccc(Cl)cc1)N[*:1])[*:2]].[CN[*:1]]}$$$$V2.0) | 2.6
CNC(=O)[C@H](Cc1ccc(Cl)c(Cl)c1)NC(=O)CNC(=O)[C@H](Cc1ccccc1)NC(=O)[C@H](Cc1ccc(O)cc1)NC(=O)[C@H](CC(=O)O)NC(C)=O (HELM PEPTIDE1{[ac].D.Y.F.G.[O=C([C@H](Cc1ccc(Cl)c(Cl)c1)N[*:1])[*:2]].[CN[*:1]]}$$$$V2.0) | 0.55
CNC(=O)[C@H](Cc1ccccc1)NC(=O)[C@H](CCC(=O)O)NC(=O)[C@H](Cc1ccccc1)NC(=O)[C@H](Cc1ccc(O)cc1)NC(=O)C1CCC1C(=O)O (some centres undefined) (HELM PEPTIDE1{[O=C(O)C1CCC1C(=O)[*:2]].Y.F.E.F.[CN[*:1]]}$$$$V2.0) | 1.9
CNC(=O)[C@H](Cc1ccc(Cl)cc1)NC(=O)[C@H](CCC(=O)O)NC(=O)[C@H](Cc1ccccc1)NC(=O)[C@H](Cc1ccc(O)cc1)NC(=O)[C@H](CCC(=O)O)NC(C)=O (HELM PEPTIDE1{[ac].E.Y.F.E.[O=C([C@H](Cc1ccc(Cl)cc1)N[*:1])[*:2]].[CN[*:1]]}$$$$V2.0) | 0.26
CNC(=O)[C@@H](Cc1c[nH]c2ccccc12)NC(=O)[C@H](CCC(=O)O)NC(=O)[C@H](Cc1ccccc1)NC(=O)[C@H](Cc1ccc(O)cc1)NC(=O)[C@H]1CCCC[C@@H]1C(=O)O | 0.51

Results, then the molecule that gave them:

Activity [nM/s] | Compound
3.3 | CNC(=O)[C@H](Cc1c[nH]c2ccccc12)NC(=O)[C@H](CCC(=O)O)NC(=O)[C@H](Cc1ccccc1)NC(=O)[C@H](Cc1ccc(O)cc1)NC(=O)c1ccccc1[N+](=O)[O-] (HELM PEPTIDE1{[O=C(c1ccccc1[N+](=O)[O-])[*:2]].Y.F.E.W.[CN[*:1]]}$$$$V2.0)
0.09 | CNC(=O)[C@@H](Cc1c[nH]c2ccccc12)NC(=O)CNC(=O)[C@H](Cc1ccccc1)NC(=O)[C@H](Cc1ccc(O)cc1)NC(=O)[C@H](CC(=O)O)NC(C)=O
4.6 | CNC(=O)[C@H](Cc1c[nH]c2ccccc12)NC(=O)[C@H](CCC(=O)O)NC(=O)[C@H](Cc1ccccc1)NC(=O)[C@H](Cc1ccc(O)cc1)NC(=O)[C@@H]1CCCC[C@@H]1C(=O)O
0.24 | CNC(=O)[C@H](Cc1ccc2ccccc2c1)NC(=O)CNC(=O)[C@H](Cc1ccccc1)NC(=O)[C@H](Cc1ccc(O)cc1)NC(=O)[C@H](CC(=O)O)NC(C)=O (HELM PEPTIDE1{[ac].D.Y.F.G.[O=C([C@H](Cc1ccc2ccccc2c1)N[*:1])[*:2]].[CN[*:1]]}$$$$V2.0)
4.6 | CNC(=O)[C@H](Cc1ccccc1)NC(=O)[C@H](CCC(=O)O)NC(=O)[C@H](Cc1ccccc1)NC(=O)[C@H](Cc1ccc(O)cc1)NC(=O)c1ccccc1[N+](=O)[O-] (HELM PEPTIDE1{[O=C(c1ccccc1[N+](=O)[O-])[*:2]].Y.F.E.F.[CN[*:1]]}$$$$V2.0)
0.25 | CNC(=O)[C@H](Cc1ccccc1)NC(=O)[C@H](CCC(=O)O)NC(=O)[C@H](Cc1ccccc1)NC(=O)[C@H](Cc1ccc(O)cc1)NC(=O)CCC(=O)O (HELM PEPTIDE1{[O=C(O)CCC(=O)[*:2]].Y.F.E.F.[CN[*:1]]}$$$$V2.0)
1.1 | CNC(=O)[C@H](Cc1c[nH]c2ccccc12)NC(=O)[C@H](CCC(=O)O)NC(=O)[C@H](Cc1ccccc1)NC(=O)[C@H](Cc1ccc(O)cc1)NC(=O)[C@@H]1CCCC[C@H]1C(=O)O
0.17 | CNC(=O)[C@H](Cc1c[nH]c2ccccc12)NC(=O)[C@H](CCC(=O)O)NC(=O)[C@H](Cc1ccccc1)NC(=O)[C@H](Cc1ccc(O)cc1)NC(C)=O (HELM PEPTIDE1{[ac].Y.F.E.W.[CN[*:1]]}$$$$V2.0)
6.2 | CNC(=O)[C@H](Cc1c[nH]c2ccccc12)NC(=O)[C@H](CCC(=O)O)NC(=O)[C@H](Cc1ccccc1)NC(=O)[C@H](Cc1ccc(O)cc1)NC(=O)[C@H](CC(=O)O)NC(C)=O
2.1 | CNC(=O)[C@H](Cc1ccc(Cl)c(Cl)c1)NC(=O)[C@H](CCC(=O)O)NC(=O)[C@H](Cc1ccccc1)NC(=O)[C@H](Cc1ccc(O)cc1)NC(=O)[C@H](CC(=O)O)NC(C)=O (HELM PEPTIDE1{[ac].D.Y.F.E.[O=C([C@H](Cc1ccc(Cl)c(Cl)c1)N[*:1])[*:2]].[CN[*:1]]}$$$$V2.0)
0.24 | CNC(=O)[C@H](Cc1ccccc1)NC(=O)[C@H](CCC(=O)O)NC(=O)[C@H](Cc1ccccc1)NC(=O)[C@H](Cc1ccc(O)cc1)NC(=O)[C@H]1CCC[C@@H]1C(=O)O (HELM PEPTIDE1{[O=C(O)[C@H]1CCC[C@@H]1C(=O)[*:2]].Y.F.E.F.[CN[*:1]]}$$$$V2.0)
2.5 | CNC(=O)[C@H](Cc1c[nH]c2ccccc12)NC(=O)[C@H](CCC(=O)O)NC(=O)[C@H](Cc1ccccc1)NC(=O)[C@H](Cc1ccc(O)cc1)NC(=O)[C@H](CCC(=O)O)NC(C)=O
4 | CNC(=O)[C@H](Cc1ccc(Cl)cc1)NC(=O)[C@H](CCC(=O)O)NC(=O)[C@H](Cc1ccccc1)NC(=O)[C@H](Cc1ccc(O)cc1)NC(=O)[C@H]1CCCC[C@@H]1C(=O)O (X2-YFE[Phe(4-Cl)]-NHMe)
1 | CNC(=O)[C@H](Cc1c[nH]c2cc(Cl)ccc12)NC(=O)[C@H](CCC(=O)O)NC(=O)[C@H](Cc1ccccc1)NC(=O)[C@H](Cc1ccc(O)cc1)NC(=O)[C@H](Cc1cccnc1)NC(C)=O (Ac-[3Pal]YFE[Trp(6-Cl)]-NHMe)
0.84 | CNC(=O)[C@H](Cc1c[nH]c2ccccc12)NC(=O)[C@H](CCC(=O)O)NC(=O)[C@H](Cc1ccccc1)NC(=O)[C@H](Cc1ccc(O)cc1)NC(=O)[C@H]1CCC[C@@H]1C(=O)O (HELM PEPTIDE1{[O=C(O)[C@H]1CCC[C@@H]1C(=O)[*:2]].Y.F.E.W.[CN[*:1]]}$$$$V2.0)
0.46 | CNC(=O)[C@H](Cc1ccccc1)NC(=O)[C@H](CCC(=O)O)NC(=O)[C@H](Cc1ccccc1)NC(=O)[C@H](Cc1ccc(O)cc1)NC(=O)[C@H](CC(N)=O)NC(C)=O (HELM PEPTIDE1{[ac].N.Y.F.E.F.[CN[*:1]]}$$$$V2.0)
3.4 | CNC(=O)[C@H](Cc1ccc2ccccc2c1)NC(=O)[C@H](CCC(=O)O)NC(=O)[C@H](Cc1ccccc1)NC(=O)[C@H](Cc1ccc(O)cc1)NC(=O)[C@H](CC(=O)O)NC(C)=O (HELM PEPTIDE1{[ac].D.Y.F.E.[O=C([C@H](Cc1ccc2ccccc2c1)N[*:1])[*:2]].[CN[*:1]]}$$$$V2.0)
10.9 | CNC(=O)[C@H](Cc1c[nH]c2ccccc12)NC(=O)[C@H](CCC(=O)O)NC(=O)[C@H](Cc1ccccc1)NC(=O)[C@H](Cc1ccc(O)cc1)NC(=O)[C@H]1CCCC[C@@H]1C(=O)O
0.17 | CNC(=O)[C@H](Cc1ccccc1)NC(=O)[C@H](CCC(=O)O)NC(=O)[C@H](Cc1ccccc1)NC(=O)[C@H](Cc1ccc(O)cc1)NC(=O)[C@@H]1CCCC[C@H]1C(=O)O (HELM PEPTIDE1{[O=C(O)[C@@H]1CCCC[C@H]1C(=O)[*:2]].Y.F.E.F.[CN[*:1]]}$$$$V2.0)
5.2 | CNC(=O)[C@H](Cc1ccccc1)NC(=O)[C@H](CCC(=O)O)NC(=O)[C@H](Cc1ccccc1)NC(=O)[C@H](Cc1ccc(O)cc1)NC(=O)[C@H]1CCCC[C@@H]1C(=O)O (HELM PEPTIDE1{[O=C(O)[C@H]1CCCC[C@@H]1C(=O)[*:2]].Y.F.E.F.[CN[*:1]]}$$$$V2.0)
